Experimental data taken from ChEMBL document CHEMBL3271979, “Inhibition of solid tumors by nitrosoureas. 1. Lewis lung carcinoma” (1977).
Active and inactive are the calls of the source. The rule behind the calls is not given here.

Legend:
Mus musculus [1] = assay: Antitumor activity against mouse advanced Lewis lung carcinoma allografted in BDF1 mouse assessed as complete regression of established tumor at 13 mg/kg, ip administered as single dose on 7th day post-tumor implantation; assay type: functional, organism-based; design: dose 13 mg/kg
Method in brief: (§1)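 BDF1 mice (C57Blk/6 × DBA/2) implanted sc by trocar with about 40 mg Lewis lung tumor fragments from bacteriologically sterile donors. Advanced-disease groups held tumors of about 400 mg by day 6-7, sized by caliper (w = ab²/2). Single ip injection on day 7, in water or saline vehicle, at or below the LD10 in normal mice. Tumors measured at least twice weekly.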

Mus musculus [2] = assay: Antitumor activity against mouse advanced Lewis lung carcinoma allografted in BDF1 mouse assessed as disease cure at 13 mg/kg, ip administered as single dose on 7th day post-tumor implantation measured for 80 days post-drug treatment; assay type: functional, organism-based; design: dose 13 mg/kg; method in brief: as §1
[3] = Antitumor activity against mouse advanced Lewis lung carcinoma allografted in BDF1 mouse assessed as increase in host life span at 13 mg/kg, ip administered as single dose on 7th day post-tumor implantation; assay type: functional; settings: route intraperitoneal; method in brief: as §1
Mus musculus [4] = assay: Antitumor activity against mouse early Lewis lung carcinoma allografted in ip dosed BDF1 mouse assessed as disease cure administered as single dose on 1 or 2 days post-tumor implantation measured for 80 days post-drug treatment; assay type: functional
Method in brief: (§2)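 BDF1 mice implanted sc by trocar with ~40 mg Lewis lung fragments from sterile donor tumors. A single ip dose was given on day 1 or 2 after implant, in water or saline vehicle. Cures were scored in animals observed for at least 80 days after treatment. Drug-toxicity controls were matched non-tumor-bearing mice monitored for body weight and deaths.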

Mus musculus [5] = assay: Antitumor activity against mouse early Lewis lung carcinoma allografted in ip dosed BDF1 mouse administered as single dose on 1 or 2 days post-tumor implantation measured for 80 days post-drug treatment; assay type: functional, organism-based; method in brief: as §2
[6] = Ratio of ED50 for antitumor activity against mouse L1210 cells allografted in ip dosed mouse to LD10 for mouse
Mus musculus [7] = assay: Antitumor activity against mouse advanced Lewis lung carcinoma allografted in ip dosed BDF1 mouse assessed as complete regression of established tumor administered as single dose on day 6 or 7 post-tumor implantation; assay type: functional, organism-based
Method in brief: (§3)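 BDF1 mice (C57Blk/6 × DBA/2) implanted sc by trocar with Lewis lung tumor fragments of about 40 mg, taken only from bacteriologically sterile donor tumors. Mice bearing tumors of about 400 mg (day 6-7) were selected. Each received a single ip dose on day 7, at or below the LD10 in normal mice. Groups were of 10 mice. Tumor weight was taken from calipers as w = ab²/2, measured at least twice weekly. Matched non-tumor mice served as toxicity controls.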

Mus musculus [8] = assay: Antitumor activity against mouse advanced Lewis lung carcinoma allografted in ip dosed BDF1 mouse assessed as disease cure administered as single dose on day 6 or 7 post-tumor implantation; assay type: functional, organism-based; method in brief: as §3
[9] = Antitumor activity against mouse advanced Lewis lung carcinoma allografted in ip dosed BDF1 mouse assessed as increase in host lifespan administered as single dose on day 6 or 7 post-tumor implantation; assay type: functional
Method in brief: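 Advanced Lewis lung model: about 40 mg fragments implanted sc by trocar into BDF1 mice, and mice with tumors of about 400 mg (day 6-7) selected. Tumor weight from calipers, w = ab²/2. Agent given as one ip dose in distilled water or physiological saline. Nontumor-bearing mice received matching doses as toxicity controls.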

[10] = Antitumor activity against mouse early Lewis lung carcinoma allografted in BDF1 mouse assessed as increase in host life span at 60 mg/kg, ip administered as single dose on 1 or 2 days post-tumor implantation; assay type: functional; settings: route intraperitoneal
Method in brief: (§4)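 BDF1 mice (C57Blk/6 × DBA/2) implanted sc by trocar with ~40 mg Lewis lung tumor fragments from bacteriologically sterile donor tumors. Single ip dose on day 1 or 2, as a solution or suspension in water (CMC or gum acacia) or saline (HPC or Tween 80). Read-out is […]. Same-dose toxicity controls were run in nontumor-bearing mice.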

[11] = Antitumor activity against mouse early Lewis lung carcinoma allografted in BDF1 mouse assessed as increase in host life span at 40 mg/kg, ip administered as single dose on 1 or 2 days post-tumor implantation; assay type: functional; settings: route intraperitoneal; method in brief: as §4
[12] = Antitumor activity against mouse early Lewis lung carcinoma allografted in BDF1 mouse assessed as increase in host life span at 26 mg/kg, ip administered as single dose on 1 or 2 days post-tumor implantation; assay type: functional; settings: route intraperitoneal; method in brief: as §4
Mus musculus [13] = assay: Antitumor activity against mouse advanced Lewis lung carcinoma allografted in BDF1 mouse assessed as disease cure at 37 mg/kg, ip administered as single dose on 7th day post-tumor implantation measured for 80 days post-drug treatment; assay type: functional, organism-based; design: dose 37 mg/kg; method in brief: as §3
Mus musculus [14] = assay: Antitumor activity against mouse advanced Lewis lung carcinoma allografted in BDF1 mouse assessed as disease cure at 25 mg/kg, ip administered as single dose on 7th day post-tumor implantation measured for 80 days post-drug treatment; assay type: functional, organism-based; design: dose 25 mg/kg; method in brief: as §3
Mus musculus [15] = assay: Antitumor activity against mouse advanced Lewis lung carcinoma allografted in BDF1 mouse assessed as disease cure at 16 mg/kg, ip administered as single dose on 7th day post-tumor implantation measured for 80 days post-drug treatment; assay type: functional, organism-based; design: dose 16 mg/kg; method in brief: as §3
[16] = Antitumor activity against mouse advanced Lewis lung carcinoma allografted in BDF1 mouse assessed as increase in host life span at 37 mg/kg, ip administered as single dose on 7th day post-tumor implantation; assay type: functional; settings: route intraperitoneal; method in brief: as §1
[17] = Antitumor activity against mouse advanced Lewis lung carcinoma allografted in BDF1 mouse assessed as increase in host life span at 25 mg/kg, ip administered as single dose on 7th day post-tumor implantation; assay type: functional; settings: route intraperitoneal; method in brief: as §1
[18] = Antitumor activity against mouse advanced Lewis lung carcinoma allografted in BDF1 mouse assessed as increase in host life span at 16 mg/kg, ip administered as single dose on 7th day post-tumor implantation; assay type: functional; settings: route intraperitoneal; method in brief: as §1
Mus musculus [19] = assay: Antitumor activity against mouse advanced Lewis lung carcinoma allografted in BDF1 mouse assessed as complete regression of established tumor at 37 mg/kg, ip administered as single dose on 7th day post-tumor implantation; assay type: functional, organism-based; design: dose 37 mg/kg; method in brief: as §3
Mus musculus [20] = assay: Antitumor activity against mouse advanced Lewis lung carcinoma allografted in BDF1 mouse assessed as complete regression of established tumor at 25 mg/kg, ip administered as single dose on 7th day post-tumor implantation; assay type: functional, organism-based; design: dose 25 mg/kg; method in brief: as §3
Mus musculus [21] = assay: Antitumor activity against mouse advanced Lewis lung carcinoma allografted in BDF1 mouse assessed as complete regression of established tumor at 16 mg/kg, ip administered as single dose on 7th day post-tumor implantation; assay type: functional, organism-based; design: dose 16 mg/kg; method in brief: as §3
[22] = Antitumor activity against mouse early Lewis lung carcinoma allografted in BDF1 mouse assessed as time delay in tumor growth at 60 mg/kg, ip administered as single dose on 1 or 2 days post-tumor implantation; assay type: functional; settings: route intraperitoneal
Method in brief: (§5)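 BDF1 mice (C57Blk/6 × DBA/2) implanted sc by trocar with ~40 mg Lewis lung tumor fragments from bacteriologically sterile donors. A single ip dose was given on day 1 or 2, as a solution or suspension in water or saline with suspending agent, at ≤0.5 ml. Tumors were measured by caliper at least twice weekly, with weight = ab²/2. Delay was taken as the days for the tumor to reach 1 g.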

[23] = Antitumor activity against mouse early Lewis lung carcinoma allografted in BDF1 mouse assessed as time delay in tumor growth at 40 mg/kg, ip administered as single dose on 1 or 2 days post-tumor implantation; assay type: functional; settings: route intraperitoneal; method in brief: as §5
[24] = Antitumor activity against mouse early Lewis lung carcinoma allografted in BDF1 mouse assessed as time delay in tumor growth at 26 mg/kg, ip administered as single dose on 1 or 2 days post-tumor implantation; assay type: functional; settings: route intraperitoneal; method in brief: as §5
Mus musculus [25] = assay: Antitumor activity against mouse advanced Lewis lung carcinoma allografted in BDF1 mouse assessed as disease cure at 36 mg/kg, ip administered as single dose on 7th day post-tumor implantation measured for 80 days post-drug treatment; assay type: functional, organism-based; design: dose 36 mg/kg; method in brief: as §3
Mus musculus [26] = assay: Antitumor activity against mouse advanced Lewis lung carcinoma allografted in BDF1 mouse assessed as disease cure at 54 mg/kg, ip administered as single dose on 7th day post-tumor implantation measured for 80 days post-drug treatment; assay type: functional, organism-based; design: dose 54 mg/kg; method in brief: as §3
[27] = Antitumor activity against mouse advanced Lewis lung carcinoma allografted in BDF1 mouse assessed as increase in host life span at 36 mg/kg, ip administered as single dose on 7th day post-tumor implantation; assay type: functional; settings: route intraperitoneal; method in brief: as §1
[28] = Antitumor activity against mouse advanced Lewis lung carcinoma allografted in BDF1 mouse assessed as increase in host life span at 54 mg/kg, ip administered as single dose on 7th day post-tumor implantation; assay type: functional; settings: route intraperitoneal; method in brief: as §1

In the case of `O=NN(CCCl)C(=O)N[C@H]1C(O)O[C@H](CO)[C@@H](O)[C@@H]1O` (stereo partly drawn) [CHLOROZOTOCIN], the inhibition (Mus musculus [1]) is reported as “inactive”, the Activity (Mus musculus [2]) is reported as “inactive” and the ILS at 13 mg/kg [3] is reported as 25%. The Activity (Mus musculus [4]) was “inactive”, the Activity (Mus musculus [5]) was “inactive” and the Ratio [6] was 0.4. For the same molecule, the inhibition (Mus musculus [7]) was “inactive”, the Activity (Mus musculus [8]) was “inactive” and the ILS [9] was over 25%.
For `CO[C@H]1CC[C@H](NC(=O)N(CCCl)N=O)CC1`, the ILS at 60 mg/kg [10] was 18%, the ILS at 40 mg/kg [11] was 0% and the ILS at 26 mg/kg [12] was 18%. For the same molecule, the Activity (Mus musculus [13]) was “inactive”, the Activity (Mus musculus [14]) was “inactive” and the Activity (Mus musculus [15]) was “inactive”. It also gave an ILS at 37 mg/kg [16] of 29%, an ILS at 25 mg/kg [17] of 29% and an ILS at 16 mg/kg [18] of 20%. For the same molecule, the inhibition (Mus musculus [19]) was “inactive”, the inhibition (Mus musculus [20]) was “inactive” and the inhibition (Mus musculus [21]) was “inactive”. The Time [22] was 9.5 days, the Time [23] was 2 days and the Time [24] was 0 days. For the same molecule, the inhibition (Mus musculus [7]) was “inactive”, the Activity (Mus musculus [8]) was “inactive” and the ILS [9] was over 25%.
For `COC(=O)[C@H]1CC[C@@H](NC(=O)N(CCCl)N=O)CC1`, the Activity (Mus musculus [25]) was “inactive”, the Activity (Mus musculus [26]) was “inactive” and the ILS at 36 mg/kg [27] was 120%. The ILS at 54 mg/kg [28] was 100%, the inhibition (Mus musculus [7]) was “Active” and the Activity (Mus musculus [8]) was “inactive”.
